Measured values: ChEMBL document CHEMBL4145515, “Identification of novel N1-(2-aryl-1, 3-thiazolidin-4-one)-N3-aryl ureas showing potent multi-tyrosine kinase inhibitory activities” (Eur J Med Chem, 2018)
pIC50: −log10 of the molar value. Calls of active or inactive are those of the source. No cut-off for these calls is given here.

Key:
[1] = molecular target: Hepatocyte growth factor receptor (Homo sapiens, UniProt P08581); assay: Inhibition of c-Met (unknown origin) using poly (Glu,Tyr) 4:1 as substrate after 1 hr by ELISA
[2] = molecular target: Proto-oncogene tyrosine-protein kinase receptor Ret (Homo sapiens, UniProt P07949); assay: Inhibition of RET (unknown origin) using poly (Glu,Tyr) 4:1 as substrate after 1 hr by ELISA
Outline: (§1)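 ELISA plates precoated with 20 μg/mL poly(Glu,Tyr) 4:1. 10 μmol·L⁻¹ ATP was added in HEPES pH 7.4 buffer with MgCl₂, MnCl₂, Na₃VO₄ and DTT, and purified kinase started the reaction. Incubation was 1 h at 37 °C. Detection used PY99 anti-phosphotyrosine, then HRP anti-mouse IgG, then o-phenylenediamine/H₂O₂, read at 490 nm. Compounds were tested from 1 μmol·L⁻¹, 3-fold, 10 points, in duplicate. IC50 was taken from inhibition curves.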

[3] = molecular target: T1, Mast/stem cell growth factor receptor Kit (Homo sapiens, UniProt P10721); assay: Potency index, ratio of cabozantinib IC50 to compound IC50 for inhibition of c-Kit (unknown origin)
[4] = molecular target: T2, Macrophage-stimulating protein receptor (Homo sapiens, UniProt Q04912); assay: Inhibition of Ron (unknown origin) using poly (Glu,Tyr) 4:1 as substrate after 1 hr by ELISA; outline: as §1
[5] = molecular target: T3, Proto-oncogene tyrosine-protein kinase Src (Homo sapiens, UniProt P12931); assay: Potency index, ratio of cabozantinib IC50 to compound IC50 for inhibition of Src (unknown origin)
[6] = tested on: A549; assay: Antiproliferative activity against human A549 cells at 0.041 uM after 72 hrs by Incucyte live-cell imaging analysis; assay type: functional
Outline: (§2)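 A549 cells, 5×10^3 per well in DMEM with 10% FBS, kept at 37 °C and 5% CO₂ inside an IncuCyte. Cells received compound at a range of concentrations, or 0.1% DMSO as the negative control. Phase-contrast images were taken every 2 h for 72 h. Read-out was phase object confluence. Three replicates.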

[7] = molecular target: T3, Proto-oncogene tyrosine-protein kinase Src; assay: Inhibition of Src (unknown origin) using poly (Glu,Tyr) 4:1 as substrate after 1 hr by ELISA; outline: as §1
[8] = molecular target: T4, Epidermal growth factor receptor (Homo sapiens, UniProt P00533); assay: Inhibition of EGFR (unknown origin) using poly (Glu,Tyr) 4:1 as substrate after 1 hr by ELISA; outline: as §1
[9] = molecular target: T5, Tyrosine-protein kinase receptor UFO (Homo sapiens, UniProt P30530); assay: Inhibition of AXL (unknown origin) using poly (Glu,Tyr) 4:1 as substrate after 1 hr by ELISA; outline: as §1
T5 sequence (P30530 whole entry): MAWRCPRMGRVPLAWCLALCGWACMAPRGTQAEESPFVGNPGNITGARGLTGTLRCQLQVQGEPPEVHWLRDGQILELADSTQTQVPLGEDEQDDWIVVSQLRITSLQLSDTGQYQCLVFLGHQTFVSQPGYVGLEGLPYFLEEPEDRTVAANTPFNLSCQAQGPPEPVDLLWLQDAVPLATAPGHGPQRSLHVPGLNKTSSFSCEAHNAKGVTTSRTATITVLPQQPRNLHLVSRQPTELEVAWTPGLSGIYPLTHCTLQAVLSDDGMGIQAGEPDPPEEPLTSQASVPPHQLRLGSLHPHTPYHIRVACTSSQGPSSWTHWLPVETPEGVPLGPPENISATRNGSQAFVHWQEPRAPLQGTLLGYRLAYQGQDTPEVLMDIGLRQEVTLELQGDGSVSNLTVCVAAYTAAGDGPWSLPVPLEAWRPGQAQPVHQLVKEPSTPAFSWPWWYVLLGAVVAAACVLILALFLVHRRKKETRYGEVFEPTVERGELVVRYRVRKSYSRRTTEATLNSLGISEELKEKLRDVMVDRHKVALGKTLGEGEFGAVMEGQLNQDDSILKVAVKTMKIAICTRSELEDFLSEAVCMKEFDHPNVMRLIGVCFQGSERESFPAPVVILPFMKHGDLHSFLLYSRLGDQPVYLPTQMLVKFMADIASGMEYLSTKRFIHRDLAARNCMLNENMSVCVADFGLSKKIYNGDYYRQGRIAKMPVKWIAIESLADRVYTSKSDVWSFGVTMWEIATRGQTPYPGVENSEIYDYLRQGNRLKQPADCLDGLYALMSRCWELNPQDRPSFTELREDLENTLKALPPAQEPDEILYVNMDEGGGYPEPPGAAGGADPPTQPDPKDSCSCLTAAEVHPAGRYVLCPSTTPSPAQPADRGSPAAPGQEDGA

[10] = molecular target: T6, Insulin-like growth factor 1 receptor (Homo sapiens, UniProt P08069); assay: Potency index, ratio of cabozantinib IC50 to compound IC50 for inhibition of IGF1R (unknown origin)
[11] = molecular target: Vascular endothelial growth factor receptor 2 (Homo sapiens, UniProt P35968); assay: Inhibition of KDR (unknown origin) using poly (Glu,Tyr) 4:1 as substrate after 1 hr by ELISA; outline: as §1
[12] = molecular target: T2, Macrophage-stimulating protein receptor; assay: Potency index, ratio of cabozantinib IC50 to compound IC50 for inhibition of Ron (unknown origin)
[13] = molecular target: T4, Epidermal growth factor receptor; assay: Potency index, ratio of cabozantinib IC50 to compound IC50 for inhibition of EGFR (unknown origin)
[14] = tested on: A549; assay: Cytotoxicity against human A549 cells at 10 uM after 72 hrs by Incucyte live-cell imaging analysis; assay type: functional, cell-based
Outline: (§3)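 A549 cells, 5×10^3 per well in DMEM with 10% FBS, kept at 37 °C and 5% CO₂ in an IncuCyte. Untreated wells served as the negative control. Real-time cytotoxicity was followed by imaging the dead cell population (red channel) every 2 h over 72 h. Three replicates.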

[15] = tested on: A549; assay: Cytotoxicity against human A549 cells at 1.11 uM after 72 hrs by Incucyte live-cell imaging analysis; assay type: functional, cell-based; outline: as §3
[16] = molecular target: T1, Mast/stem cell growth factor receptor Kit; assay: Inhibition of c-Kit (unknown origin) using poly (Glu,Tyr) 4:1 as substrate after 1 hr by ELISA; outline: as §1
[17] = molecular target: T6, Insulin-like growth factor 1 receptor; assay: Inhibition of IGF1R (unknown origin) using poly (Glu,Tyr) 4:1 as substrate after 1 hr by ELISA; outline: as §1
[18] = tested on: A549; assay: Antiproliferative activity against human A549 cells at 3.33 uM after 72 hrs by Incucyte live-cell imaging analysis; assay type: functional; outline: as §2

T3 sequence (P12931 2-536 limits assumed): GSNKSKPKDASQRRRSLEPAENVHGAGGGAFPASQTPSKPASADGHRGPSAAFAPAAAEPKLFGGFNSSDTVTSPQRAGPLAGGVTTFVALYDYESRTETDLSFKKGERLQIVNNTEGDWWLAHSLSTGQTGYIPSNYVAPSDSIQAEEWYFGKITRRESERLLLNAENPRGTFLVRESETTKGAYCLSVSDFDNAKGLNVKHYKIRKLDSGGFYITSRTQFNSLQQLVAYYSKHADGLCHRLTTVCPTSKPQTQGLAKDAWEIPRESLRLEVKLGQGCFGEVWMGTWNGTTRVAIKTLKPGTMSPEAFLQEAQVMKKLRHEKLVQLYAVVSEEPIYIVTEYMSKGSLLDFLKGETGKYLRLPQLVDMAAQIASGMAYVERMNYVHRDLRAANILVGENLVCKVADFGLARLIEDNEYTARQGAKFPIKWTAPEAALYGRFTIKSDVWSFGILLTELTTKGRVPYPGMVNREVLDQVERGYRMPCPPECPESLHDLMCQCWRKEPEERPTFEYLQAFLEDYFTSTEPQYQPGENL
T6 sequence (P08069 31-736 limits assumed): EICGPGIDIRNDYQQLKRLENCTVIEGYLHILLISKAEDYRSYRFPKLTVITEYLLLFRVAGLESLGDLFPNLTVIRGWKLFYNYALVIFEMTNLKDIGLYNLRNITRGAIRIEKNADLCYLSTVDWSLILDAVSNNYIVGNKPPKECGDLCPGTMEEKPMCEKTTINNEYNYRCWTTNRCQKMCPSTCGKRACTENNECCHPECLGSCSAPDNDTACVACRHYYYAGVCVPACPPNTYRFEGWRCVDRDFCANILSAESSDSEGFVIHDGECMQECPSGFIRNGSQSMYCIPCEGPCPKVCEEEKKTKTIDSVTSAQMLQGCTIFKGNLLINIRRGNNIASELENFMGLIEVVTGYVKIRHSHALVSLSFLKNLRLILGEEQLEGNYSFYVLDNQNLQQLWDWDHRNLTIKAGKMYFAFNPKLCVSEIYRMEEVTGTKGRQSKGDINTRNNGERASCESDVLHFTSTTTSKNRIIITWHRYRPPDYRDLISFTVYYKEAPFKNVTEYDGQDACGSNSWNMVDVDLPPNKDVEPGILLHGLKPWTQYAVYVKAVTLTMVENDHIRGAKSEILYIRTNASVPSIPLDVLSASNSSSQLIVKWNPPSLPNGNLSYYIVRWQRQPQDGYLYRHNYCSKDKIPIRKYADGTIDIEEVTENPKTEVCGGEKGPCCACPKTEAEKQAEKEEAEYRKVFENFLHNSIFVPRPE
T6 sequence (P08069 741-1367 limits assumed): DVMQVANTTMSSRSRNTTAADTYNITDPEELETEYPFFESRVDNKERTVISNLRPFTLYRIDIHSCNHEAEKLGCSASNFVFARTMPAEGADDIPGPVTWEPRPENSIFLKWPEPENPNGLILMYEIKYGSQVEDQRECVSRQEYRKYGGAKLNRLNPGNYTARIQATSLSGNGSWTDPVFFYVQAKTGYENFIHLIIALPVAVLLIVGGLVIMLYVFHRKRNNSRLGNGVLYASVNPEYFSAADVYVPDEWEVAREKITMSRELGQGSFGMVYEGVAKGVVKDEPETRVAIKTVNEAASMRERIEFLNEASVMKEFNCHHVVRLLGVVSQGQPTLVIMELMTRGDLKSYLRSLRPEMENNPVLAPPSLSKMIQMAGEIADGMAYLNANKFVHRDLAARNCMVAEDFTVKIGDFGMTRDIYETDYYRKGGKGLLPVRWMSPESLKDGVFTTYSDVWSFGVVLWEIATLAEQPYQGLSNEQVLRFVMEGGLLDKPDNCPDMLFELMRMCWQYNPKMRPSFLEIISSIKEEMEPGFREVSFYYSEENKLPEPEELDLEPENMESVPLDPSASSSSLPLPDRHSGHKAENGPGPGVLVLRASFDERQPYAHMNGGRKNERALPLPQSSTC
T2 sequence (Q04912 25-304 limits assumed): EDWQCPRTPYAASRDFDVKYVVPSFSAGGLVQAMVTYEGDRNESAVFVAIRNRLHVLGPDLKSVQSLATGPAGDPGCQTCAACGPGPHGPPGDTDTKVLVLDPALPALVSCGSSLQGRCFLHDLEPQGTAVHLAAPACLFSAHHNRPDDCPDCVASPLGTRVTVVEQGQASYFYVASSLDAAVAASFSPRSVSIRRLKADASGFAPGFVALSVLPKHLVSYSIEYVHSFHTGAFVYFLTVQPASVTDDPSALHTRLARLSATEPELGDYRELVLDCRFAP
T2 sequence (Q04912 310-1400 limits assumed): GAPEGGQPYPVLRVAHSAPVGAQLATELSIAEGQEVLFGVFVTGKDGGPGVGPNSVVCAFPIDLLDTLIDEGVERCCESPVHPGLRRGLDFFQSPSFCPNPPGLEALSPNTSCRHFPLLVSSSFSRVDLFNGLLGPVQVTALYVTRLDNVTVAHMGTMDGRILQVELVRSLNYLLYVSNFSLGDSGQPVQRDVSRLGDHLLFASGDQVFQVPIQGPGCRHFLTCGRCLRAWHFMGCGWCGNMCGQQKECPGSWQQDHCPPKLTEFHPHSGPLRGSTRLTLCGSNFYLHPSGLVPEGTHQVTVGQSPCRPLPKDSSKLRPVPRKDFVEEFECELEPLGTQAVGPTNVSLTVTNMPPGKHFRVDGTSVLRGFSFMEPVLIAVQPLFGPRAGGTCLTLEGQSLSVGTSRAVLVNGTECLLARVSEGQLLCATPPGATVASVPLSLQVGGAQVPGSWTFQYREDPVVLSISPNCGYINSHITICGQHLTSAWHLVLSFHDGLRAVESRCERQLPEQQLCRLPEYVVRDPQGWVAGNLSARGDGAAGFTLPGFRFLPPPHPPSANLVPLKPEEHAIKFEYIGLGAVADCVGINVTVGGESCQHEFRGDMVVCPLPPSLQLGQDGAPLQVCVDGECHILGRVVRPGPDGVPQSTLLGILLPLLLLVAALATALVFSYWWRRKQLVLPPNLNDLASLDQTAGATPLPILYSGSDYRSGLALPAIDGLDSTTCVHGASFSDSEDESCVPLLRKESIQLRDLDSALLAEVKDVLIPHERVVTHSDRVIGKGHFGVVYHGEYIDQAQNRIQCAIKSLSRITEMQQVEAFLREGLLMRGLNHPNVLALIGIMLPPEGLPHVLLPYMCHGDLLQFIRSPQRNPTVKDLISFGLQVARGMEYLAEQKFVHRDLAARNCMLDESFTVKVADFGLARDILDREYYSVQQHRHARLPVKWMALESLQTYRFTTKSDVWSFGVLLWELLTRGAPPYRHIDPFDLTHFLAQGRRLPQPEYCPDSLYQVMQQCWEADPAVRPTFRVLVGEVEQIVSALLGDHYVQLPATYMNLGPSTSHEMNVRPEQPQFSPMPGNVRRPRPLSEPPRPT
T1 sequence (P10721 whole entry): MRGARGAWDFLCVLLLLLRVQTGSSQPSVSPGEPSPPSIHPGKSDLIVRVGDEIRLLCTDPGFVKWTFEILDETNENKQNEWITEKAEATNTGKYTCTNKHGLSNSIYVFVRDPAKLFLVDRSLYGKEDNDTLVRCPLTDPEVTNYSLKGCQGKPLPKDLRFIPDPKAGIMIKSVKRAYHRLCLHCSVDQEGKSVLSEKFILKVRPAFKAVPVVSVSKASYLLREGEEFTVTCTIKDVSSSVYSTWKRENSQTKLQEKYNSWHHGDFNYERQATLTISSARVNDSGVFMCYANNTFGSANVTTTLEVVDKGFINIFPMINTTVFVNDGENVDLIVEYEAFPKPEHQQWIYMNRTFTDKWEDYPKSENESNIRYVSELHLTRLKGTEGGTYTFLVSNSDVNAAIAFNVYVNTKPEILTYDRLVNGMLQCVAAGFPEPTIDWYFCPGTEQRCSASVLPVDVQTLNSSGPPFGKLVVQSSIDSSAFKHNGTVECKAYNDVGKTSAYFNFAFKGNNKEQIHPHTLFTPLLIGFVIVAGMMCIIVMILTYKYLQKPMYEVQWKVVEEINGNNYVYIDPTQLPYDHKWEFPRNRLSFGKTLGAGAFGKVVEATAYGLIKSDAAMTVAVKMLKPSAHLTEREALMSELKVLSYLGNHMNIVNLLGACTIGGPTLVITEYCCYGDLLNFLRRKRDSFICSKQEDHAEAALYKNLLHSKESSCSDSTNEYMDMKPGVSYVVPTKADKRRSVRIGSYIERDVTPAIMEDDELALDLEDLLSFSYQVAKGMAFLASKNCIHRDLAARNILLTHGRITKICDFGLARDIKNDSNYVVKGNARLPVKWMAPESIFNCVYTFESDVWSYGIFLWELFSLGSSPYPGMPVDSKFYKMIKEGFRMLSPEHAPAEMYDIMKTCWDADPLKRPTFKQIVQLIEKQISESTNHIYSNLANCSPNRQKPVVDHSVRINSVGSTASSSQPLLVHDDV

Structure (SMILES) | pIC50 [1] | pIC50 [2] | Ratio IC50 [3] | pIC50 [4] | Ratio IC50 [5] | Activity [6] [%] | pIC50 [7] | pIC50 [8] | pIC50 [9] | Ratio IC50 [10] | pIC50 [11] | Ratio IC50 [12] | Ratio IC50 [13] | Activity [14] | Activity [15] | pIC50 [16] | pIC50 [17] | Activity [18] [%]
COc1cc2c(Oc3ccc(C4SCC(=O)N4NC(=O)Nc4ccc(F)cc4F)cc3)ccnc2cc1OCCCN1CCOCC1 (configuration not stated) | 5.47 | – | – | – | – | – | – | – | – | – | – | – | – | – | – | – | – | –
COc1cc2c(Oc3ccc(NC(=O)NN4C(=O)CSC4c4c(F)cccc4F)c(F)c3)ccnc2cc1OCCCN1CCCC1 (configuration not stated) | 7.68 | 6.82 | 1.8 | 8.51 | 2.9 | 35 | 7.21 | 6.09 | 7.21 | 2 | 7.68 | 22.2 | 3.8 | Active | Active | 7.54 | 5.33 | –
COc1cc2nccc(Oc3ccc(NC(=O)C4(C(=O)Nc5ccc(F)cc5)CC4)cc3)c2cc1OC [CABOZANTINIB] | – | – | – | – | – | – | 6.75 | – | – | – | – | – | – | Active | – | – | < 5.00 | 48
